Results on one compound are retold here after ChEMBL document CHEMBL1143814, “Clinical and pharmacokinetic data support once-daily low-dose boosted saquinavir (1,200 milligrams saquinavir with 100 milligrams ritonavir) in treatment-naive or limited protease inhibitor-experienced human immunodeficiency virus-infected patients” (Antimicrob Agents Chemother, 2007).

What all share (format): ADME, organism-based
For series [1], the species on record is Homo sapiens. As to the kind of experiment: Ratio of elimination half life in PBMC cellular compartment to plasma in HIV infected virological failure patient. In outline:
(§1)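 Steady-state study (≥1 month on once-daily saquinavir 1,200 mg + ritonavir 100 mg with two NRTIs). 24-h profile: blood drawn predose and at 2, 4, 6, 8, 12 and 24 h after supervised intake. Plasma was separated, and PBMC were isolated on a Ficoll gradient, weighed, and volume was taken as weight. Saquinavir was measured by HPLC-UV at 215 nm (LLOQ 40 ng/ml). Noncompartmental analysis was used, with terminal slope from the 12–24 h points. Ratio = intracellular/plasma.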

The species named for series [2] is Homo sapiens. As to the kind of experiment: Ratio of Cmax in PBMC cellular compartment to plasma in HIV infected virological failure patient. In outline: as §1
Series [3] can be described thus: Cmin in HIV infected virological failure patient plasma after 24 hrs. To be noted: human, read-out: Cmin. The gist of the method: (§2)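 Plasma PK at steady state (≥1 month) in HIV patients on once-daily saquinavir 1,200 mg plus ritonavir 100 mg and two NRTIs. EDTA blood was drawn predose and at 2, 4, 6, 8, 12 and 24 h after supervised intake, or as a single 24 ± 0.5 h trough. Plasma was stored at −70°C and assayed by HPLC-UV at 215 nm (LLOQ 40 ng/ml). Parameters were noncompartmental, with the terminal slope from the 12–24 h points.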

A short description of series [4]: Ratio of AUC (0 to 24 hrs) in PBMC cellular compartment to plasma in HIV infected patient. To be noted: human, read-out: AUC_ratio. In outline:
as §1

A short description of series [5]: Elimination half life in HIV infected virological failure patient plasma after 24 hrs. The following applies: human. In outline: as §2
Series [6] is described as follows: AUC (0 to 24 hrs) in HIV infected patient plasma after 24 hrs. To be noted: human. Also noted: time < 24 hr. In outline:
as §2

A short description of series [7]: Ratio of Cmin in PBMC cellular compartment to plasma in HIV infected virological failure patient. To be noted: human, read-out: Cmin_ratio. In outline:
(§3)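 Trough (Cmin) saquinavir was sampled at steady state on once-daily 1,200/100 mg saquinavir/ritonavir, either as the 24-h point of the full profile or as a single sample 24 ± 0.5 h postdose. Plasma and Ficoll-isolated PBMC (volume from weight) were assayed by HPLC-UV at 215 nm (LLOQ 40 ng/ml). Ratio = intracellular/plasma concentration.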

The nature of series [8]: Elimination half life in PBMC cellular compartment of HIV infected virological failure patient after 24 hrs. To be noted: human. In outline:
(§4)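 PBMC drug levels, same once-daily saquinavir/ritonavir 1,200/100 mg regimen at steady state, same sampling times. PBMC were isolated from EDTA blood diluted 1:1 in PBS (pH 7.4) by Ficoll density centrifugation and washed twice in PBS. Pellet volume was taken as equal to its weight. Pellets were frozen at −70°C and assayed by HPLC-UV at 215 nm. Analysis was noncompartmental, with the terminal phase from the 12–24 h points.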

Series [9] is described as follows: AUC (0 to 24 hrs) in PBMC cellular compartment of HIV infected virological failure patient. Set-up: time < 24 hr. The following applies: human. In outline:
as §4

Series [10] can be described thus: AUC (0 to 24 hrs) in HIV infected virological failure patient plasma. The following applies: human. Set-up: time < 24 hr. The gist of the method:
as §1

Series [11] in a line: Cmax in PBMC cellular compartment of HIV infected virological failure patient after 24 hrs. To be noted: human. The gist of the method:
as §4

Series [12] in a line: Cmin in PBMC cellular compartment of HIV infected virological failure patient after 24 hrs. To be noted: human, read-out: Cmin. The gist of the method: as §4
Series [13] is described as follows: Cmin in HIV infected patient plasma after 24 hrs. To be noted: human, read-out: Cmin. The gist of the method: as §2
Series [14] in a line: Ratio of AUC (0 to 24 hrs) in PBMC cellular compartment to plasma in HIV infected virological failure patient. The following applies: human, read-out: AUC_ratio. In outline:
as §1

Series [15] is described as follows: Elimination half life in PBMC cellular compartment of HIV infected patient after 24 hrs. The following applies: human. In outline:
as §4

Series [16] can be described thus: AUC (0 to 24 hrs) in PBMC cellular compartment of HIV infected patient after 24 hrs. Also noted: time < 24 hr. The following applies: human. In outline:
as §4

The nature of series [17]: Elimination half life in HIV infected patient plasma after 24 hrs. The following applies: human. The gist of the method: as §2
The nature of series [18]: Cmax in HIV infected patient plasma after 24 hrs. To be noted: human. The gist of the method: as §2
For series [19], the species on record is Homo sapiens. As to the kind of experiment: Ratio of Cmax in PBMC cellular compartment to plasma in HIV infected patient. The gist of the method: as §1
Series [20] can be described thus: Ratio of Cmin in PBMC cellular compartment to plasma in HIV infected patient. The following applies: human, read-out: Cmin_ratio. In outline: as §3
Series [21] in a line: Cmax in HIV infected virological failure patient plasma after 24 hrs. To be noted: human. In outline: as §2
The species named for series [22] is Homo sapiens. As to the kind of experiment: Ratio of elimination half life in PBMC cellular compartment to plasma in HIV infected patient. In outline: as §1
[23] abbreviates: in the assay text read “HIV infected patient” for “HIV infected virological failure patient”.

For the compound `CC(C)(C)NC(=O)[C@@H]1C[C@@H]2CCCC[C@@H]2CN1C[C@@H](O)[C@H](Cc1ccccc1)NC(=O)[C@H](CC(N)=O)NC(=O)c1ccc2ccccc2n1` [SAQUINAVIR], the t1/2_ratio in the series filed under Homo sapiens [1] and in the series filed under Homo sapiens [22] was 1.5 throughout. Besides, the Cmax_ratio is reported as 4.46 (null) in the series filed under Homo sapiens [2] and 2.75 (null) in the series listed under Homo sapiens [19]. Also, the concentration at 24 h in series [3] is 384 ng/mL; in [12] (setting [23]), 996 ng/mL; in series [12], 1220 ng/mL; in series [13], 431 ng/mL. Moreover, the Kp in [4] is 2.75; in [7] it was 3.01; in [14] it was 3.53; in series [20], 2.39. The half-life was 8.51 h in series [5], 10.9 h in [8], 12.5 h in series [15] and 8.25 h in [17]. Besides, the AUC(0-t) at 24 h in [6] was found to be 34300 ng·h/mL; in [9], 132000 ng·h/mL; in series [10] it was 35300 ng·h/mL; in [16] it was 99500 ng·h/mL. The Cmax in series [11] is 15200 ng/mL; in series [11] (setting [23]) it was 10100 ng/mL; in series [18], 3670 ng/mL; in [21], 3320 ng/mL.
